Reference: PubChem BioAssay AID504383 (The Scripps Research Institute Molecular Screening Center, 2011)
In all, about 2,500 compounds went through this assay and about 1,200 (48%) were called active.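 Rule for the calls: active = mean activation above the low control average plus 3 SD, as set in the primary screen (cut at about 12% in these data); inactive = the rest.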 The set was probably picked from earlier hits. The list shows a part of the results.

Each molecule was assayed against Troponin I, cardiac muscle (Homo sapiens) + Troponin T, cardiac muscle (Homo sapiens) + Troponin C, slow skeletal and cardiac muscles (Homo sapiens) (UniProt P19429+P45379+P63316) (assay: calcium sensitizers of cardiac thin filaments – biochemical, IANBD-TnC fluorescence, triplicate, confirmation (AID 504383;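 note: 0% = DMSO at 0.472 mM calcium and 100% = DMSO at 2.9 mM calcium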)). Conditions: IANBD-labeled cardiac RTF, Ca2+ sensitivity fluorescence; at 7.2 µM; hits give high values; scaled from EC20 to saturating calcium; tested at EC20 calcium, 0.472 mM.
Procedure, shortened: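 Assay system: labelled regulated thin filaments / Timing: 15 min at 25 °C / Detection: fluorescence intensity of labelled filaments / Measure: fluorescence gain scaled between EC20 and EC100 calcium controls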

| SMILES | activation |
| --- | --- |
| CCCCC1OC23CCCCC2C(C#N)(C#N)C1(C#N)C(=N)O3 (configuration not stated) | 13% (active) |
| C=CCOc1ccc(C2OC34CCCCC3C(C#N)(C#N)C2(C#N)C(=N)O4)cc1 (configuration not stated) | 11.3% (inactive) |
| COc1ccc(Br)cc1S(=O)(=O)Nc1ncccc1C | 68.3% (active) |
| Cc1ccc(Cn2c(Sc3nnc(C)s3)nc3c2c(=O)[nH]c(=O)n3C)cc1 | 108% (active) |
| CC(C)(C)c1cc[n+](-c2[nH]c(=O)sc2/C=N/NC([S-])=Nc2ccccc2)cc1 | 5.34% (inactive) |
| CCN1CC=C2C(C#N)=C(N)C(C#N)(C#N)C(CCc3ccccc3)C2C1 (configuration not stated) | 11.4% (inactive) |
| C=CCn1c(=O)[nH]c2nc3cc(N=CN(C)C)c(C)cc3nc2c1=O | 69.7% (active) |
| CCOP(=O)(OCC)/C(=N/OC(=O)c1ccc(OC)cc1)C(N)=O | 11.7% (active) |
| COc1ccc(CNc2nn[nH]n2)cc1OC | 18.4% (active) |
| Nc1c(C(=O)Nc2nccs2)sc2nc(-c3cccs3)cc(C(F)(F)F)c12 | 10.7% (inactive) |
| COc1ccc2c3c(cccc13)C(=O)CC2 | 18.7% (active) |
| O=C1N(c2ccc(Cl)cc2)C(c2ccccc2)N2CCCN12 (configuration not stated) | 5.52% (inactive) |
| O=C(CN1CCN(c2ccccc2)CC1)Nc1cccc(C(F)(F)F)c1 | 5.41% (inactive) |
| Cc1noc(C)c1S(=O)(=O)N(C)C[C@H]1Oc2ccc(NC(=O)CCC(F)(F)F)cc2C(=O)N([C@H](C)CO)C[C@@H]1C | 10.2% (inactive) |
| CC1=CC=CN2CC(O)CN=C12 (configuration not stated) | 25.4% (active) |
| CCN1/C(=C\C=C(C(C)=O)C(C)=O)Sc2ccccc21 | 9.03% (inactive) |
| CCN(CC)c1ccc(/C=c2\sc3nc4ccccc4n3c2=O)c(O)c1 | 41.3% (active) |
| O=C1/C(=C/C=C/c2ccccc2)Oc2c1ccc(O)c2CN1CCN(CCO)CC1 | 126% (active) |
| CC(=O)Nc1ccc(SCC(=O)NNC(=O)CN(C)S(=O)(=O)c2ccc(C)cc2)cc1 | 98% (active) |
| NC(=O)CC[C@@H]1NC(=O)[C@H](Cc2ccc(O)cc2)NC(=O)c2cc([N+](=O)[O-])cc(F)c2OCC[C@@H](C(N)=O)NC1=O | 0.64% (inactive) |
| COc1ccc(C2C(C#N)=C(N)N(c3cccnc3)C3=C2C(=O)CCC3)cc1Cn1cc([N+](=O)[O-])cn1 (configuration not stated) | 18.5% (active) |

| SMILES | activation |
| --- | --- |
| COc1ccc(CN2CCC(C(=O)N3CCN(c4ccccc4F)CC3)CC2)cc1OC | 8.86% (inactive) |
| CCN(CC)CCCNC(=O)CCn1nc(-c2ccc(Cl)cc2)ccc1=O | 7.9% (inactive) |
| Cc1nc([N+](=O)[O-])c(Br)n1CC(=O)c1ccc2ccccc2c1 | 10.5% (inactive) |
| O=C(Nc1ccc(S(=O)(=O)Nc2ncccn2)cc1)C1CC(=O)N(c2ccccc2)C1 (configuration not stated) | 0.68% (inactive) |
| N#CCCN(C(=O)c1ccco1)c1ccccc1 | 4250% (active) |
| CCOC(=O)C1C(=O)C=C(/C=C/c2ccc(N(C)C)cc2)CC1c1ccccc1 (configuration not stated) | 5.48% (inactive) |
| Cc1nnc(NC(=O)CSc2ncnc3c2cnn3-c2ccccc2C)s1 | 14% (active) |
| Oc1c(N=NC(=S)Nc2ccccc2F)c2ccccc2n1Cc1ccc(F)cc1 | 3.17% (inactive) |
| CCCC1C(c2ccccc2)C(C#N)(C#N)C2(C#N)CC1(N)NC2=O (configuration not stated) | 10.5% (inactive) |
| CCCCC(=O)Nc1ccc(C(=O)Nc2ccc(OC)cc2[N+](=O)[O-])cc1 | 13.3% (active) |
| COc1ccc(N2CCN(C(=O)c3ccc(OCC4CCCO4)cc3)CC2)cc1 (configuration not stated) | 71% (active) |
| CC(=O)Nc1ccc(N2C(=O)c3cccc4c(O)ccc(c34)C2=O)cc1 | 2.36% (inactive) |
| COc1ccc(N2CCN(c3ccc([N+](=O)[O-])cc3Cl)CC2)cc1 | 41.8% (active) |
| Cc1cc(/C=C2/NC(=O)N(Cc3ccccc3F)C2=O)c(C)n1C | 25.1% (active) |
| COC(=O)c1ccc2c(c1)C(C)(C)C(/C=C/c1ccccc1O)=[N+]2C | 7.52% (inactive) |
| Fc1ccc(CN2CCCN(C(=S)Nc3ccc(F)cc3)CC2)cc1 | 54% (active) |
| Oc1[nH]c(=S)sc1/C=C1\C(c2ccccc2)=Nc2ccccc21 | 10% (inactive) |
| CCN(C(=O)CN1CCCc2cc(C)ccc21)c1c(N)n(Cc2ccccc2)c(=O)[nH]c1=O | 6.97% (inactive) |
| O=C1/C(=C/c2cccnc2)SC(=S)N1N1CCOCC1 | 12.4% (active) |
| CC1CCN(c2ccc3c(c2)S(=O)(=O)c2cccc(C(=O)NCc4ccc(F)cc4)c2C3=O)CC1 | 1.28% (inactive) |
| CCCCCCNC(=O)C(C#N)c1nc2ccccc2nc1N1CCCC1 (configuration not stated) | 5.18% (inactive) |

| SMILES | activation |
| --- | --- |
| CCCN1C(=O)/C(=C/C=C2\N(CC)c3ccccc3C2(C)C)SC1=S | 3.85% (inactive) |
| COc1ccc(C(=O)N/N=C/c2sc3ccccc3c2O)cc1 | 14.3% (active) |
| CN(C)c1ccc(/C=C/c2nc3ccccc3c(=O)[nH]2)cc1 | 9.5% (inactive) |
| CCc1nc(Nc2ccc(O)cc2)c2oc3ccccc3c2n1 | 56.6% (active) |
| O=C(O)CSc1ncnc2scc(-c3ccc(Br)cc3)c12 | 11.7% (active) |
| Cc1cc(NC(=O)/C(C#N)=C/c2ccc(-c3ccc(SC(F)F)cc3)o2)n(-c2ccccc2)n1 | 659% (active) |
| O=C(NCCNC(=O)c1cccs1)c1ccco1 | 40.3% (active) |
| CC(C(=O)N1CCc2ccccc2C1)N1C(=O)c2ccccc2C1=O (configuration not stated) | 2.65% (inactive) |
| Cc1ccc(S(=O)(=O)NC(C)(C)CN2CCC(Cc3ccccc3)CC2)cc1 | 21.5% (active) |
| C[C@H]1CN([C@@H](C)CO)C(=O)c2cccc(NC(=O)c3nc4ccccc4s3)c2O[C@H]1CN(C)C(=O)Nc1ccc(F)cc1 | 12.9% (active) |
| CCN1CC=C2C(C#N)=C(N)C(C#N)(C#N)C(c3cc(Cl)ccc3Cl)C2C1 (configuration not stated) | 253% (active) |
| N=C1/C(=C\c2coc3ccccc3c2=O)C(=O)N=C2SC(c3ccncc3)=NN12 | 22.9% (active) |
| O=C(N/N=C/c1ccc2c(c1)OCO2)/C(=C/c1ccc2c(c1)OCO2)NC(=O)c1ccccc1 | 11.7% (active) |
| CCCCNC(=O)COC(=O)c1c2c(nc3ccccc13)/C(=C\c1cccs1)CC2 | 6.15% (inactive) |
| CC(C)(C)c1ccc(C(=O)NC(=S)Nc2ccc(N3CCOCC3)cc2)cc1 | 0.7% (inactive) |
| COC(=O)c1ccc(OC)c(OC2CCCC2)c1 | 6.45% (inactive) |
| Cc1c(Cl)c([N+](=O)[O-])nn1CC(=O)N1CCN(C23CC4CC(CC(C4)C2)C3)CC1 | 12% (active) |
| Cc1c(O)c2c3c(cccc3c1O)C(=O)N(c1ccccc1)C2=O | 67.4% (active) |
| CC1CCC(C(C)C)C(OC(=O)Cn2c(-c3ccccc3)[n+](C)c3ccccc32)C1 (configuration not stated) | 10.7% (inactive) |
| COc1ccc(Nc2cccc3ccccc23)cc1 | 199% (active) |
